A selection: hits, their analogues and other compounds. The true share with any hit is near 4.7%.
RGS4 block: human RGS4 inhibition; AID 463165; B-score at 10 µM; HEK293 M3R/RGS4 inducible, Fluo-4 calcium flux; active compounds read high; triggered by carbachol at its EC20; P49798; 0.45% of 310,000 active;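 active = B-score, a plate-corrected calcium signal, over three deviations above library mean, with baseline fluorescence within five deviations of library mean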;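 also: RGS4 expression induced by doxycycline in cells with stable M3 receptor; B-score is computed from the integrated fluorescence ratio over baseline after carbachol; higher B-score means a larger calcium signal and so more RGS4 inhibition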
Target sequence (P49798 whole entry, looked up): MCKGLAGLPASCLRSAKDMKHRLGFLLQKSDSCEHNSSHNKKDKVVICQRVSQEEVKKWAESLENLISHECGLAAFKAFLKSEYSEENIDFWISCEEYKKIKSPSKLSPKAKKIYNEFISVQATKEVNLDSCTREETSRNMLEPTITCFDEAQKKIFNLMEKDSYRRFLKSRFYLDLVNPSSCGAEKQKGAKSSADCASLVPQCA
RGS4 pot: potentiators or activators of RGS4; HEK293 M3R/inducible RGS4, carbachol calcium flux Fluo4; active compounds read low; B-score at 10 µM; 0.92% of 310,000 active;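 active = B-score of the integrated calcium signal more than 4 SD below the library mean, with starting fluorescence not abnormally high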;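 also: negative B-score means reduced calcium response which marks RGS4 activation or potentiation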
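System: HEK293 FlpIn-TREx cells, stable M3R, doxycycline-inducible RGS4. Timing: overnight RGS4 induction, 30 min dye load 37 °C, 20 min compound RT. Also added: carbachol, ECmax concentration. Measured by: Fluo4 fluorescence kinetic imaging of calcium. Evaluation: integrated calcium ratio converted to B score.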
KCC2 mod: modulators of human KCC2 chloride dependent transport | Q9H2X9 | KCC2 cells, thallium flux FluoZin-2 fluorescence | B-score of Tl+ flux slope (higher = more flux/activation; lower = inhibition) at 10 µM | 2.2% of 190,000 active | AID 1456;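 active = thallium flux slope and its plate-corrected score both differing from the plate sample mean at a set confidence after two filtering rounds, in either direction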;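 also: slope of fluorescence scaled to starting intensity during 10 to 20 s after thallium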
MrgX1 allo act: human MrgX1 positive allosteric modulation, primary screen; Q96LB2; MrgX1-HEK293, Fluo-4 calcium flux, FDSS; active compounds read high; B-score at 10 µM; 0.63% of 310,000 active;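 active = plate-corrected calcium response at least 3 library SD above typical, normal starting fluorescence, not activating the receptor alone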;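 also: compound read alongside a low EC10 to EC30 dose of BAM8-22 agonist; peak minus trough fluorescence over baseline measured at the second addition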
Target sequence (Q96LB2 whole entry, looked up): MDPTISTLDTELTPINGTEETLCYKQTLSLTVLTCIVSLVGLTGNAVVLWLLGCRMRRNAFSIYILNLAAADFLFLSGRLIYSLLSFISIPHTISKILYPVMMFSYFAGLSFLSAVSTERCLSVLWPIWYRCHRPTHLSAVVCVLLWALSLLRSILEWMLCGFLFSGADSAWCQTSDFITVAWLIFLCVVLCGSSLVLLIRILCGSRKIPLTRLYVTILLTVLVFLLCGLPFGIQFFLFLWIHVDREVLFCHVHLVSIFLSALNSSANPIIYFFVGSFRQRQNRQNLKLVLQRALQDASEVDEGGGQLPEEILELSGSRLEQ
MrgX1 antag: human MrgX1 receptor antagonism, primary screen; Q96LB2; MRGX1-HEK293 calcium flux, Fluo-4, BAM8-22 antagonism; active compounds read low; B-score at 10 µM; 1.3% of 310,000 active;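 active = calcium-response B-score plate-corrected more than 3 library SD below zero, starting fluorescence within 5 deviations, no agonist response on first addition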;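 also: peak minus trough fluorescence over baseline after final BAM8-22 challenge near maximal dose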
MrgX1 ag: activates human MrgX1 receptor signaling; B-score at 10 µM; MrgX1-HEK293 cells, Fluo-4 calcium fluorescence, agonist mode; active compounds read high; 0.44% of 310,000 active; Q96LB2;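 active = calcium response B-score plate-corrected fluorescence ratio at least 3 library SD, with starting fluorescence B-score inside 5 SD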
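Assay system: MrgX1-expressing HEK293 cells / Amount: fifteen thousand cells per well / Doses: test compound in the initial addition of three / Timing: cells plated overnight, dye loaded 0.5 h 37 °C, 0.5 h room temperature / Technique: kinetic calcium dye fluorescence, Fluo-4 NW / Control set: positive and negative controls per plate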
MrgX1 antag conf: human MrgX1 receptor antagonism, re-confirmation screen; shares compounds with MrgX1 antag; MrgX1-HEK293, BAM8-22 calcium flux, Fluo-4; active compounds read low; remaining BAM8-22 calcium response % of control (active compounds read low), % at 10 µM; 19% of 2,300 active; AID 602420;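 active = remaining agonist calcium response no higher than 100% minus 3 SD of agonist-only control wells, with starting fluorescence near control levels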;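 also: agonist BAM8-22 given at a near maximal EC90 to ECmax level; peak minus minimum fluorescence divided by baseline after agonist addition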
HEK293 Ca flux: counter-screen for MrgX1 antagonists: effect in parental HEK293 cells. shares compounds with MrgX1 antag. Fluo-4 calcium fluorescence, FDSS. fluorescence ratio F(max-min)/F0 at 10 µM. 2% of 4,000 active;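 active = duplicate-averaged calcium fluorescence ratio at least three times the standard deviation of buffer wells, a nonspecific response in parental cells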
HEK293 Ca counter: MrgX1 allosteric activator counter-screen hit in parental HEK293 cells; fluorescence ratio F(max-min)/F0 at 10 µM; 0.4% of 4,000 active; shares compounds with MrgX1 antag; parental HEK293 calcium flux, Fluo-4 fluorescence ratio; active compounds read high;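 active = calcium fluorescence ratio, averaged over duplicates, at least 3 SD of the buffer-well ratio, meaning a nonspecific response in receptor-free cells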;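 also: untransfected parental HEK293 lacking MrgX1 used as counterscreen for MrgX1 allosteric activators; fluorescence change taken during the second addition on a kinetic imager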
HEK293 Ca cntr2: MrgX1 activator counter-screen hit in parental HEK293 cells; shares compounds with MrgX1 antag; fluorescence ratio F(max-min)/F0 at 10 µM; 8.7% of 4,000 active; Fluo-4 calcium fluorescence (FDSS); active compounds read high;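 active = calcium fluorescence ratio at least three times the spread of buffer wells, meaning a non-specific response in parental cells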
Large screens that a line does not name were inactive (follow-up assays come after a bar, where shown).

OCCN1CCN(CC(O)C(F)(F)F)CC1 (centres undefined)	none
CCc1ccc(N2CC(C(=O)Nc3cc(C)ccc3F)CC2=O)cc1 (centres undefined)	MrgX1 antag -6.9 (no result: KCC2 mod) | MrgX1 antag conf inactive | HEK293 Ca flux inactive | HEK293 Ca counter inactive | HEK293 Ca cntr2 inactive
Clc1cccc(CN2CCCCCC2)c1Cl	none (no result: KCC2 mod)
Cc1ccccc1NC(=S)NCc1ccc2c(c1)cc(C)n2C	MrgX1 antag -5.3 | MrgX1 antag conf inactive | HEK293 Ca flux inactive | HEK293 Ca counter inactive | HEK293 Ca cntr2 inactive
CN(CC(=O)Nc1ccccc1C(F)(F)F)C(=O)c1cc(-c2cccs2)nn1-c1ccccc1	none (no result: KCC2 mod)
COc1ccc(C(=O)N2CCCC(Nc3ccc(C)c(C)c3)C2)c(OC)n1 (centres undefined)	none (no result: KCC2 mod)
O=[N+]([O-])c1cccc(-c2n[nH]c(=S)n2-c2ccc(Br)cc2)c1	none
CSc1ccccc1NC(=O)CN1CCCCC1C (centres undefined)	none
Cc1ccc(S(=O)(=O)c2cc3c(=O)n4ccccc4nc3n(Cc3ccco3)c2=N)cc1	MrgX1 antag -4.61 | MrgX1 antag conf 76.1% | HEK293 Ca flux inactive | HEK293 Ca counter inactive | HEK293 Ca cntr2 inactive
Cc1cc(-c2ccccc2N)n[nH]1	MrgX1 antag -6.4 | MrgX1 antag conf inactive | HEK293 Ca flux inactive | HEK293 Ca counter inactive | HEK293 Ca cntr2 inactive
CCOC(=O)c1ccc(-c2c(C(=O)OCC)oc3cc(O)c(CC)cc3c2=O)o1	MrgX1 antag -4.8 | MrgX1 antag conf 80% | HEK293 Ca flux inactive | HEK293 Ca counter inactive | HEK293 Ca cntr2 inactive
CCCC(C)C(=O)Nc1nnc(CCc2ccccc2)s1 (centres undefined)	none (no result: KCC2 mod)
O=C(/C=C/c1c(F)cccc1Cl)NCc1ccc2c(c1)OCO2	none (no result: KCC2 mod)
CC(C)n1nnnc1SCC(=O)Nc1ccccc1F	none (no result: KCC2 mod)
CCOC(=O)c1cc(-c2cccnc2)nn1-c1ccccc1	none
CCCn1nnnc1SCC(=O)NCc1ccc(OC)cc1	MrgX1 antag -6.8 | MrgX1 antag conf inactive | HEK293 Ca flux inactive | HEK293 Ca counter inactive | HEK293 Ca cntr2 inactive
COc1ccc(NC(=O)Cc2coc3ccc4ccccc4c23)cc1S(=O)(=O)N1CCOCC1	MrgX1 antag -6.7 | MrgX1 antag conf inactive | HEK293 Ca flux inactive | HEK293 Ca counter inactive | HEK293 Ca cntr2 inactive
COc1ccc(/C=C2/CCc3ccccc3C2=O)cc1OC	none
Cc1ccc2c(c1)nnn2C1CCN(S(=O)(=O)c2ccc(C(=O)N(C)C)cc2)CC1	MrgX1 antag -7.04 | MrgX1 antag conf inactive | HEK293 Ca flux inactive | HEK293 Ca counter inactive | HEK293 Ca cntr2 inactive
CCn1c(-c2ccccc2O)n[nH]c1=S	none
CCc1ccc(N(CC(=O)NCCc2ccccc2)C(=O)CCC(=O)Nc2ccccn2)cc1	none (no result: KCC2 mod)
COc1ccc(NC(=O)CNS(=O)(=O)c2cccc3nonc23)c(OC)c1	MrgX1 antag -5.7 | MrgX1 antag conf inactive | HEK293 Ca flux inactive | HEK293 Ca counter inactive | HEK293 Ca cntr2 inactive
CC1=C(C#N)CCC(=O)N1Cc1ccc(C)cc1	MrgX1 antag -7.71 | MrgX1 antag conf inactive | HEK293 Ca flux inactive | HEK293 Ca counter inactive | HEK293 Ca cntr2 inactive
Cn1nc(-c2ccccc2)nc1-c1ccccc1	none (no result: KCC2 mod)

Compound activity deposited in PubChem by several laboratories.
